According to ChEMBL document CHEMBL3352237, “Synthesis and biological evaluation of novel peptide BF2 as an antibacterial agent against clinical isolates of vancomycin-resistant enterococci” (J Med Chem, 2014):
Values after ≈ are worked out from the molar mass of the structure shown.

Legend:
Type in all cases: functional
Enterococcus [1] = assay: Antibacterial activity against vancomycin-resistant Enterococcus ATCC 51299 after overnight incubation by two-fold serial dilution method
Enterococcus [2] = assay: Antibacterial activity against vancomycin-resistant Enterococcus ATCC 29212 after overnight incubation by two-fold serial dilution method
Enterococcus faecalis [3] = assay: Antibacterial activity against vancomycin-resistant Enterococcus faecalis clinical isolate 5814 after overnight incubation by two-fold serial dilution method
Enterococcus faecalis [4] = assay: Antibacterial activity against vancomycin-resistant Enterococcus faecalis clinical isolate 7670 after overnight incubation by two-fold serial dilution method
Enterococcus faecalis [5] = assay: Antibacterial activity against vancomycin-resistant Enterococcus faecalis clinical isolate 22626 after overnight incubation by two-fold serial dilution method
Enterococcus faecalis [6] = assay: Antibacterial activity against vancomycin-resistant Enterococcus faecalis clinical isolate 7077 after overnight incubation by two-fold serial dilution method
Enterococcus faecalis [7] = assay: Antibacterial activity against vancomycin-resistant Enterococcus faecalis clinical isolate 7079 after overnight incubation by two-fold serial dilution method
Enterococcus faecalis [8] = assay: Antibacterial activity against vancomycin-resistant Enterococcus faecalis clinical isolate 7846 after overnight incubation by two-fold serial dilution method
Enterococcus faecalis [9] = assay: Antibacterial activity against vancomycin-resistant Enterococcus faecalis clinical isolate 21/235 after overnight incubation by two-fold serial dilution method
Enterococcus faecalis [10] = assay: Antibacterial activity against vancomycin-resistant Enterococcus faecalis clinical isolate 5642 after overnight incubation by two-fold serial dilution method
Enterococcus faecalis [11] = assay: Antibacterial activity against vancomycin-resistant Enterococcus faecalis clinical isolate 6093 after overnight incubation by two-fold serial dilution method
Enterococcus faecalis [12] = assay: Antibacterial activity against vancomycin-resistant Enterococcus faecalis clinical isolate 22/203 after overnight incubation by two-fold serial dilution method
Enterococcus faecalis [13] = assay: Antibacterial activity against vancomycin-resistant Enterococcus faecalis clinical isolate 387702 after overnight incubation by two-fold serial dilution method
Enterococcus faecalis [14] = assay: Antibacterial activity against vancomycin-resistant Enterococcus faecalis clinical isolate 27728 after overnight incubation by two-fold serial dilution method
Enterococcus faecalis [15] = assay: Antibacterial activity against vancomycin-resistant Enterococcus faecalis clinical isolate 5648 after overnight incubation by two-fold serial dilution method
Enterococcus faecium [16] = assay: Antibacterial activity against vancomycin-resistant Enterococcus faecium clinical isolate 17301 after overnight incubation by two-fold serial dilution method
Enterococcus faecium [17] = assay: Antibacterial activity against vancomycin-resistant Enterococcus faecium clinical isolate 7/27 after overnight incubation by two-fold serial dilution method
Enterococcus faecium [18] = assay: Antibacterial activity against vancomycin-resistant Enterococcus faecium clinical isolate 23/240 after overnight incubation by two-fold serial dilution method
Enterococcus faecium [19] = assay: Antibacterial activity against vancomycin-resistant Enterococcus faecium clinical isolate 10177 after overnight incubation by two-fold serial dilution method
Enterococcus faecium [20] = assay: Antibacterial activity against vancomycin-resistant Enterococcus faecium clinical isolate 28/211 after overnight incubation by two-fold serial dilution method
Enterococcus faecium [21] = assay: Antibacterial activity against vancomycin-resistant Enterococcus faecium clinical isolate 151495 after overnight incubation by two-fold serial dilution method
Enterococcus faecium [22] = assay: Antibacterial activity against vancomycin-resistant Enterococcus faecium clinical isolate 15/213 after overnight incubation by two-fold serial dilution method
Enterococcus faecium [23] = assay: Antibacterial activity against vancomycin-resistant Enterococcus faecium clinical isolate 14643 after overnight incubation by two-fold serial dilution method
Enterococcus faecium [24] = assay: Antibacterial activity against vancomycin-resistant Enterococcus faecium clinical isolate 5396 after overnight incubation by two-fold serial dilution method
Enterococcus faecium [25] = assay: Antibacterial activity against vancomycin-resistant Enterococcus faecium clinical isolate 31176 after overnight incubation by two-fold serial dilution method
Enterococcus faecium [26] = assay: Antibacterial activity against vancomycin-resistant Enterococcus faecium clinical isolate 31386 after overnight incubation by two-fold serial dilution method
Enterococcus faecium [27] = assay: Antibacterial activity against vancomycin-resistant Enterococcus faecium clinical isolate 3864 after overnight incubation by two-fold serial dilution method
Enterococcus faecium [28] = assay: Antibacterial activity against vancomycin-resistant Enterococcus faecium clinical isolate 27/16917 after overnight incubation by two-fold serial dilution method; settings: isolate 27/1691
Enterococcus faecium [29] = assay: Antibacterial activity against vancomycin-resistant Enterococcus faecium clinical isolate 12875 after overnight incubation by two-fold serial dilution method
Enterococcus faecium [30] = assay: Antibacterial activity against vancomycin-resistant Enterococcus faecium clinical isolate 27/221 after overnight incubation by two-fold serial dilution method
Enterococcus faecium [31] = assay: Antibacterial activity against vancomycin-resistant Enterococcus faecium clinical isolate 8/224 after overnight incubation by two-fold serial dilution method
Enterococcus faecium [32] = assay: Antibacterial activity against vancomycin-resistant Enterococcus faecium clinical isolate 147969 after overnight incubation by two-fold serial dilution method
Enterococcus faecium [33] = assay: Antibacterial activity against vancomycin-resistant Enterococcus faecium clinical isolate 29/203 after overnight incubation by two-fold serial dilution method
Enterococcus faecium [34] = assay: Antibacterial activity against vancomycin-resistant Enterococcus faecium clinical isolate 30/48 after overnight incubation by two-fold serial dilution method
Enterococcus faecium [35] = assay: Antibacterial activity against vancomycin-resistant Enterococcus faecium clinical isolate 16475 after overnight incubation by two-fold serial dilution method
Enterococcus faecium [36] = assay: Antibacterial activity against vancomycin-resistant Enterococcus faecium clinical isolate 16115 after overnight incubation by two-fold serial dilution method
Enterococcus faecium [37] = assay: Antibacterial activity against vancomycin-resistant Enterococcus faecium clinical isolate 5484 after overnight incubation by two-fold serial dilution method
Enterococcus faecium [38] = assay: Antibacterial activity against vancomycin-resistant Enterococcus faecium clinical isolate 12/266 after overnight incubation by two-fold serial dilution method
Enterococcus faecium [39] = assay: Antibacterial activity against vancomycin-resistant Enterococcus faecium clinical isolate 6/22 after overnight incubation by two-fold serial dilution method
Enterococcus faecium [40] = assay: Antibacterial activity against vancomycin-resistant Enterococcus faecium clinical isolate 18906 after overnight incubation by two-fold serial dilution method
Enterococcus faecium [41] = assay: Antibacterial activity against vancomycin-resistant Enterococcus faecium clinical isolate 13246 after overnight incubation by two-fold serial dilution method
Enterococcus [42] = assay: Antibacterial activity against Enterococcus infected in Wistar albino rat assessed as reduction in cell count at 25 mg/kg, iv after 1 hr relative to control; design: scale not given: the % may be the effect or the level left
Method in brief: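 Female Wistar albino rats, 40−45 days old, 125−150 g, 5 groups of 3. Enterococci were grown to log phase in MH broth, centrifuged at 1000g for 15 min, and diluted in PBS to 4 × 10^6 CFU/mL. Rats were inoculated i.v. and treated i.v. 1 h later with 12.5, 25 or 37.5 mg/kg peptide, PBS vehicle, or linezolid 25 mg/kg. Tail-vein blood taken 1 h post-treatment was plated on blood agar, incubated overnight at 37 °C, and colonies counted.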

Enterococcus [43] = assay: Antibacterial activity against vancomycin-resistant Enterococcus ATCC 51299 by checkerboard titration method in presence of vancomycin
Enterococcus [44] = assay: Antibacterial activity against vancomycin-resistant Enterococcus ATCC 51299 by checkerboard titration method in presence of linezolid
Enterococcus [45] = assay: Antibacterial activity against vancomycin-resistant Enterococcus ATCC 29212 by checkerboard titration method in presence of vancomycin
Enterococcus [46] = assay: Antibacterial activity against vancomycin-resistant Enterococcus ATCC 29212 by checkerboard titration method in presence of linezolid

## H-RWRLLLLLKRH-OH
Enterococcus [1]
  MIC: 25 µg/mL
Enterococcus [2]
  MIC: 25 µg/mL
Enterococcus faecalis [3]
  MIC: 25 µg/mL
Enterococcus faecalis [4]
  MIC: 25 µg/mL
Enterococcus faecalis [5]
  MIC: 25 µg/mL
Enterococcus faecalis [6]
  MIC: 25 µg/mL
Enterococcus faecalis [7]
  MIC: 25 µg/mL
Enterococcus faecalis [8]
  MIC: 25 µg/mL
Enterococcus faecalis [9]
  MIC: 25 µg/mL
Enterococcus faecalis [10]
  MIC: 25 µg/mL
Enterococcus faecalis [11]
  MIC: 25 µg/mL
Enterococcus faecalis [12]
  MIC: 25 µg/mL
Enterococcus faecalis [13]
  MIC: 25 µg/mL
Enterococcus faecalis [14]
  MIC: 25 µg/mL
Enterococcus faecalis [15]
  MIC: 25 µg/mL
Enterococcus faecium [16]
  MIC: 25 µg/mL
Enterococcus faecium [17]
  MIC: 25 µg/mL
Enterococcus faecium [18]
  MIC: 25 µg/mL
Enterococcus faecium [19]
  MIC: 25 µg/mL
Enterococcus faecium [20]
  MIC: 25 µg/mL
Enterococcus faecium [21]
  MIC: 25 µg/mL
Enterococcus faecium [22]
  MIC: 25 µg/mL
Enterococcus faecium [23]
  MIC: 25 µg/mL
Enterococcus faecium [24]
  MIC: 25 µg/mL
Enterococcus faecium [25]
  MIC: 25 µg/mL
Enterococcus faecium [26]
  MIC: 25 µg/mL
Enterococcus faecium [27]
  MIC: 25 µg/mL
Enterococcus faecium [28]
  MIC: 25 µg/mL
Enterococcus faecium [29]
  MIC: 25 µg/mL
Enterococcus faecium [30]
  MIC: 25 µg/mL
Enterococcus faecium [31]
  MIC: 25 µg/mL
Enterococcus faecium [32]
  MIC: 25 µg/mL
Enterococcus faecium [33]
  MIC: 25 µg/mL
Enterococcus faecium [34]
  MIC: 25 µg/mL
Enterococcus faecium [35]
  MIC: 25 µg/mL
Enterococcus faecium [36]
  MIC: 25 µg/mL
Enterococcus faecium [37]
  MIC: 25 µg/mL
Enterococcus faecium [38]
  MIC: 25 µg/mL
Enterococcus faecium [39]
  MIC: 25 µg/mL
Enterococcus faecium [40]
  MIC: 25 µg/mL
Enterococcus faecium [41]
  MIC: 25 µg/mL

## CC(=O)NC[C@H]1CN(c2ccc(N3CCOCC3)c(F)c2)C(=O)O1 [LINEZOLID]
Enterococcus [42]
  Activity: 93.8%
Enterococcus [1]
  MIC: 2 µg/mL (≈ 5.93 µM)
Enterococcus [2]
  MIC: 1 µg/mL (≈ 2.96 µM)
Enterococcus faecium [16]
  MIC: 1 µg/mL (≈ 2.96 µM)
Enterococcus faecium [17]
  MIC: 2 µg/mL (≈ 5.93 µM)
Enterococcus faecium [18]
  MIC: 1 µg/mL (≈ 2.96 µM)
Enterococcus faecium [19]
  MIC: 1 µg/mL (≈ 2.96 µM)
Enterococcus faecium [20]
  MIC: 2 µg/mL (≈ 5.93 µM)
Enterococcus faecium [21]
  MIC: 1 µg/mL (≈ 2.96 µM)
Enterococcus faecium [22]
  MIC: 1 µg/mL (≈ 2.96 µM)
Enterococcus faecium [23]
  MIC: 2 µg/mL (≈ 5.93 µM)
Enterococcus faecium [24]
  MIC: 1 µg/mL (≈ 2.96 µM)
Enterococcus faecium [25]
  MIC: 1 µg/mL (≈ 2.96 µM)
Enterococcus faecium [26]
  MIC: 2 µg/mL (≈ 5.93 µM)
Enterococcus faecium [27]
  MIC: 2 µg/mL (≈ 5.93 µM)
Enterococcus faecium [28]
  MIC: 1 µg/mL (≈ 2.96 µM)
Enterococcus faecium [29]
  MIC: 1 µg/mL (≈ 2.96 µM)
Enterococcus faecium [30]
  MIC: 1 µg/mL (≈ 2.96 µM)
Enterococcus faecium [31]
  MIC: 1 µg/mL (≈ 2.96 µM)
Enterococcus faecium [32]
  MIC: 1 µg/mL (≈ 2.96 µM)
Enterococcus faecium [33]
  MIC: 1 µg/mL (≈ 2.96 µM)
Enterococcus faecium [34]
  MIC: 2 µg/mL (≈ 5.93 µM)
Enterococcus faecium [35]
  MIC: 1 µg/mL (≈ 2.96 µM)
Enterococcus faecium [36]
  MIC: 1 µg/mL (≈ 2.96 µM)
Enterococcus faecium [37]
  MIC: 1 µg/mL (≈ 2.96 µM)
Enterococcus faecium [38]
  MIC: 2 µg/mL (≈ 5.93 µM)
Enterococcus faecium [39]
  MIC: 1 µg/mL (≈ 2.96 µM)
Enterococcus faecium [40]
  MIC: 2 µg/mL (≈ 5.93 µM)
Enterococcus faecium [41]
  MIC: 2 µg/mL (≈ 5.93 µM)

## H-RWRLLLLKRH-OH
Enterococcus [1]
  MIC: 12.5 µg/mL
Enterococcus [2]
  MIC: 12.5 µg/mL
Enterococcus faecalis [3]
  MIC: 12.5 µg/mL
Enterococcus faecalis [4]
  MIC: 12.5 µg/mL
Enterococcus faecalis [5]
  MIC: 12.5 µg/mL
Enterococcus faecalis [6]
  MIC: 12.5 µg/mL
Enterococcus faecalis [7]
  MIC: 12.5 µg/mL
Enterococcus faecalis [8]
  MIC: 12.5 µg/mL
Enterococcus faecalis [9]
  MIC: 12.5 µg/mL
Enterococcus faecalis [10]
  MIC: 12.5 µg/mL
Enterococcus faecalis [11]
  MIC: 12.5 µg/mL
Enterococcus faecalis [12]
  MIC: 12.5 µg/mL
Enterococcus faecalis [13]
  MIC: 12.5 µg/mL
Enterococcus faecalis [14]
  MIC: 12.5 µg/mL
Enterococcus faecalis [15]
  MIC: 12.5 µg/mL
Enterococcus faecium [16]
  MIC: 12.5 µg/mL
Enterococcus faecium [17]
  MIC: 12.5 µg/mL
Enterococcus faecium [18]
  MIC: 12.5 µg/mL
Enterococcus faecium [19]
  MIC: 12.5 µg/mL
Enterococcus faecium [20]
  MIC: 12.5 µg/mL
Enterococcus faecium [21]
  MIC: 12.5 µg/mL
Enterococcus faecium [22]
  MIC: 12.5 µg/mL
Enterococcus faecium [23]
  MIC: 12.5 µg/mL
Enterococcus faecium [24]
  MIC: 12.5 µg/mL
Enterococcus faecium [25]
  MIC: 12.5 µg/mL
Enterococcus faecium [26]
  MIC: 12.5 µg/mL
Enterococcus faecium [27]
  MIC: 12.5 µg/mL
Enterococcus faecium [28]
  MIC: 12.5 µg/mL
Enterococcus faecium [29]
  MIC: 12.5 µg/mL
Enterococcus faecium [30]
  MIC: 12.5 µg/mL
Enterococcus faecium [31]
  MIC: 12.5 µg/mL
Enterococcus faecium [32]
  MIC: 12.5 µg/mL
Enterococcus faecium [33]
  MIC: 12.5 µg/mL
Enterococcus faecium [34]
  MIC: 12.5 µg/mL
Enterococcus faecium [35]
  MIC: 12.5 µg/mL
Enterococcus faecium [36]
  MIC: 12.5 µg/mL
Enterococcus faecium [37]
  MIC: 12.5 µg/mL
Enterococcus faecium [38]
  MIC: 12.5 µg/mL
Enterococcus faecium [39]
  MIC: 12.5 µg/mL
Enterococcus faecium [40]
  MIC: 12.5 µg/mL
Enterococcus faecium [41]
  MIC: 12.5 µg/mL

## H-FLPLIGRVLSGIL-NH2 [TEMPORIN A]
Enterococcus [43]
  fractional inhibitory concentration index (FICI): 1.5
Enterococcus [44]
  fractional inhibitory concentration index (FICI): 0.75
Enterococcus [45]
  fractional inhibitory concentration index (FICI): 1.25
Enterococcus [46]
  fractional inhibitory concentration index (FICI): 0.75
